Apaf1 activ: activates human Apaf-1 apoptosome; AID 489031; hit rate 0.31% among 330,000; activity change, negative = activation, % at 20 µM; O14727; Apaf-1 apoptosome caspase-3 activation, DEVD-Rh110 fluorescence; stronger effect = lower value;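 active = activity change at or below -40% at 20 µM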
Target sequence (O14727 whole entry, looked up): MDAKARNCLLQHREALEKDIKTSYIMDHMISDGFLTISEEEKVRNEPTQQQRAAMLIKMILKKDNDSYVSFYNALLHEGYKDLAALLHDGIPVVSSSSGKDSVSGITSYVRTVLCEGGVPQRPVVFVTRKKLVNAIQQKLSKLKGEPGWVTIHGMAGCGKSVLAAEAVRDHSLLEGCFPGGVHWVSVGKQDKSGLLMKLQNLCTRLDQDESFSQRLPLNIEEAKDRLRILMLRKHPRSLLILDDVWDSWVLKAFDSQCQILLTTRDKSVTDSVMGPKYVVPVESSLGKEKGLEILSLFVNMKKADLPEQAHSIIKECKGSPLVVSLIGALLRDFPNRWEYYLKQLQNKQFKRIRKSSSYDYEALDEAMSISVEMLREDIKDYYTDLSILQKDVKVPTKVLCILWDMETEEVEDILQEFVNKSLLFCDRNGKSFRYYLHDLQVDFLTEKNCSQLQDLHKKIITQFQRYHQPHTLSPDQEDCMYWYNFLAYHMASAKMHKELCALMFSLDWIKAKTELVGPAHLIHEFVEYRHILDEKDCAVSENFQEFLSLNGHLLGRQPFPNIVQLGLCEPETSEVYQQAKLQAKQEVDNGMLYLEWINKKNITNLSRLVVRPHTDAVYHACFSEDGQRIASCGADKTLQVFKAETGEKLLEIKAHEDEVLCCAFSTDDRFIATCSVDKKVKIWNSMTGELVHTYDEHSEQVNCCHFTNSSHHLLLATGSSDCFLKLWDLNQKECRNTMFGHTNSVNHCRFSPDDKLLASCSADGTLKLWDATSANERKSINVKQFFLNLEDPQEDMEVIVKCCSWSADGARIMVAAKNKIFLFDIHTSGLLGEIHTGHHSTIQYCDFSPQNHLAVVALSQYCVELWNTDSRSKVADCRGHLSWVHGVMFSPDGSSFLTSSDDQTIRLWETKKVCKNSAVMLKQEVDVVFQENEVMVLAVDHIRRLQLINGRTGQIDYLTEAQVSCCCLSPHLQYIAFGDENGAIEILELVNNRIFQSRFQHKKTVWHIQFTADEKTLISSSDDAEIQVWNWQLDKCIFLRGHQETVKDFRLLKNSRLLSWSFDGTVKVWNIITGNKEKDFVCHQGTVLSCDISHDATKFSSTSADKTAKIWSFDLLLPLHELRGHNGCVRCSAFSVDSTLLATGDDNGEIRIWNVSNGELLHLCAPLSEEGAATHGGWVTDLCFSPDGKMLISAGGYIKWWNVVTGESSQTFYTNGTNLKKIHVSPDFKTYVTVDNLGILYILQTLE
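Assay system – biochemical Apaf-1 apoptosome reconstitution · Medium – 20 mM HEPES buffer, pH 7.5, containing CHAPS and BSA · Incubation – 30 min preincubation, 50 min reaction, room temperature · Measured by – Caspase-3-released Rh110 fluorescence, 540 nm emission, 480 nm excitation · Read-out – Caspase-3 cleavage activity downstream of Apaf-1 activation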
Rh110 act interf: interferes with Rh110 fluorescence, flagging false Apaf-1 activators; fluorescence interference (activity change), % at 20 µM, hits read low; Rh110 fluorescence interference, quenched caspase reaction, Ex480/Em540; 980 tested, under 10 active; shares compounds with Apaf1 activ;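 active = mean activity change at or below -40% when tested at 20 µM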
Apaf-1 act conf: confirmation of human Apaf-1 activators. shares compounds with Apaf1 activ. reconstituted apoptosome caspase-3 activity, DEVD-Rh110 fluorescence; stronger effect = lower value. activity change, negative = activation, % at 20 µM. hit rate 5% among 980. AID 504617;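 active = mean activity change at or below -40%, meaning activation of 40% or more, at 20 µM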
Apaf1 act interf: counter-screen for Apaf-1 activators: fluorescence interference, dose response; fluorescence interference counterscreen, Apaf-1 activator assay; EC50, µM; AID 588592; shares compounds with Apaf1 activ; 55 tested, under 10 active; call rule not given here
The depositor's hits bear a star; . = no result shown. The list is a sample of the results.

SMILES | Apaf1 activ | Rh110 act interf | Apaf-1 act conf | others
N=c1n(CC(=O)c2ccc(Br)s2)c2ccccc2n1Cc1ccccc1 | 42 | . | .
O=C(Cc1cc(=O)[nH][nH]1)N/N=C/C(Cl)=C/c1ccccc1 | 49 | . | .
CN1CCN(c2ccc(-c3cccc(NC(=O)COc4ccccc4)c3)nn2)CC1 | 47 | . | .
Cc1cccc(OCCCC(=O)NNC(=O)CCN2CCN(c3ccccc3)CC2)c1 | -630* | -2 | 12
Cc1cc(C)n2nc(SC(C)C(=O)N(C)c3ccccc3)nc2n1 (stereo unspecified) | -54* | 1 | 10
CC(C)COc1ccc(C(=O)Nc2scc(-c3ccc(Cl)cc3Cl)c2C(N)=O)cc1 | 45 | . | .
Cc1cc(Br)ccc1OCCCCN1CCC(C)CC1 | -57* | -3 | 11
Oc1ccc(/C=N\Nc2cc(N3CCOCC3)nc(N3CCOCC3)n2)c(O)c1 | 85 | . | .
Oc1cc(NCCc2cccnc2)cc2cccnc12 | 56 | . | .
Cc1ccc(-c2nn3c(C)nnc3c3ccccc23)cc1S(=O)(=O)NC(C)c1ccccc1 (stereo unspecified) | 57 | . | .
CC(=O)NC1=C(NC2CCS(=O)(=O)C2)C(=O)c2ccccc2C1=O (stereo unspecified) | 41 | . | .
CCOC(=O)N1CCN(c2ccc([N+](=O)[O-])cc2)CC1 | -142* | 7 | 5
Cc1ccc(NC(=O)CSc2nc3ccccc3c(=O)n2CCCN2CCCCC2)cc1C | 55 | . | .
CC1(C(=O)Nc2cccc3ccccc23)CC1(Br)Br (stereo unspecified) | 56 | . | .
COc1ccccc1NC1=C(N2CCCCC2)C(=O)c2ccccc2C1=O | 95 | . | .
Cc1cc(C)c(S(=O)(=O)/N=C2\C=C(NS(=O)(=O)c3ccccc3)C(=O)c3ccccc32)c(C)c1 | 64 | . | .
COc1ccccc1NC(=O)c1nc[nH]c1C(=O)Nc1ccccc1OC | 95 | . | .
CC(=O)c1ccc(NC(=O)c2noc(C(C)C)c2[N+](=O)[O-])cc1 | -127* | 5 | -4
COc1ccc(C(=O)Nc2ccc3c(c2)C(=O)c2ccccc2C3=O)cc1OC | -507* | 5 | 6 | Apaf1 act interf=>100
COc1cc(OC)cc(C(=O)NCC(=O)OCC(=O)c2ccc3c(c2)-c2ccccc2C3)c1 | -65* | -7 | 18
O=C(COC(=O)c1ccccc1Sc1ccc(C(F)(F)F)cc1[N+](=O)[O-])NC(=O)NC1CCCC1 | 40 | . | .
O=C(Cn1nnc(-c2ccccc2)n1)N/N=C/c1cc([N+](=O)[O-])ccc1O | -57* | -1 | 21
O=C1C2=C(c3ccccc31)[N+](=O)C1CCCCC1N2[O-] (stereo unspecified) | 54 | . | .
Cc1ccc(C=Nc2ccccc2C(=O)Nc2ccccc2)cc1 | -464* | 5 | 8
Cc1cccc(C)c1NC(=O)c1sc(Cl)nc1C | -201* | 10 | 11
SMILES | Apaf1 activ | Rh110 act interf | Apaf-1 act conf | others
COc1ccc(C(=O)Nc2nc3c(s2)Cc2cc(OC)ccc2-3)cc1 | 97 | . | .
CCc1ccc(S(=O)(=O)/N=C2\C=C(NS(=O)(=O)c3ccccc3)C(=O)c3ccccc32)cc1 | 57 | . | .
CCCCCCOc1ccc(/C(C)=N/NC2=NCCN2)cc1[N+](=O)[O-] | 54 | . | .
Cn1c(=O)c2cc(NCc3ccccc3)nnc2n(C)c1=O | 94 | . | .
Oc1ccc(Cl)cc1CNc1cccc2cccnc12 | 91 | . | .
O=C1c2c(O)ccc(O)c2C(=O)c2c(NCCNCCO)ccc(NCCNCCO)c21 | 78 | . | .
COc1ccc2c(c1)OC/C(=C/c1cccs1)C2=O | -94* | 5 | 12
CSc1nc2c(c(=O)[nH]c(=O)n2C)n1Cc1ccccc1 | -48* | 3 | 13
C1CCC(C(CC2CCCCN2)C2CCCCC2)CC1 (stereo unspecified) | 60 | . | .
c1ccc2c(c1)CCN(C1=Nc3cccc4cccc1c34)C2 | 43 | . | .
CCn1c(SCC(=O)OC(C)C)nnc1-c1ccccc1 | -76* | -1 | 7
CCC[C@@H](CN1CCC[C@H]1CN1C(N)=NC[C@H]1CC(C)C)N1C[C@@H]([C@H](C)CC)N(CCc2ccc(Cl)c(Cl)c2)C1=N | 64 | . | .
COc1ccc2nc(C)cc(N/N=C/c3ccccc3)c2c1 | 50 | . | .
CCCc1[nH]nc2c1C(c1ccc(OC)c(CSC3=NCCS3)c1)C(C#N)=C(N)O2 (stereo unspecified) | 41 | . | .
CCC(CO)Oc1cc(NCc2cccc(C(F)(F)F)c2)c2ncn(C(C)C)c2c1 (stereo unspecified) | 41 | . | .
CCN(CC(=O)Nc1ccc(OC)cc1)C(=O)C1CCN(C(=O)c2ccc(Cl)cc2)CC1 | 58 | . | .
CCOC(=O)C1(CCOc2ccccc2)CCN(CC(O)CO)CC1 (stereo unspecified) | -53* | 2 | 12
CCN(c1ccccc1)c1cc2ccccc2c(=O)[nH]1 | 96 | . | .
C#CCOCCOCCOCCNc1nc(N2CCN(C(=O)[C@H]([C@@H](C)CC)n3cc([C@@H](N)CO)nn3)CC2)nc(N2CCN(C(=O)[C@H](Cc3cc4ccccc4[nH]3)n3cc([C@@H](N)C(C)CC)nn3)CC2)n1 (stereo partly specified) | 48 | . | .
CCN(CC)CCOC(=O)c1ccc(N/C=C(/C#N)c2nc(-c3cc4ccccc4oc3=O)cs2)cc1 | 54 | . | .
COc1cc(-c2ccc(Nc3ccccc3C(=O)O)c(OC)c2)ccc1Nc1ccccc1C(=O)O | 48 | . | .
N#C/C(=C\c1ccc(OCc2ccc(Cl)cc2)cc1)C(=O)Nc1cccc(C(=O)O)c1 | -202* | 13 | -71* | Apaf1 act interf=>100
COc1ccc(-c2cc(=O)[nH][nH]2)cc1OC | 77 | . | .
COc1cc(NC(C)CCCN)c2ncccc2c1 (stereo unspecified) | 92 | . | .
CCOC(=O)c1cc(C#N)c(N2CCN(c3ccccn3)CC2)nc1-c1ccccc1 | -443* | 14 | 20
SMILES | Apaf1 activ | Rh110 act interf | Apaf-1 act conf | others
O=C(c1ccccc1)C(O)c1ccccc1 (stereo unspecified) | -41* | 4 | 4
COc1ccc(C(=O)C(Sc2nnc(C)c(=O)[nH]2)c2ccc(OC)cc2)cc1 (stereo unspecified) | -114* | 7 | 17
CCOc1ccc2noc3c2c1C(=O)c1ccccc1-3 | 76 | . | . | Apaf1 act interf=14*
COc1cc2sc(-c3ccccc3OC)c(-c3ccc(OCCN4CCCCC4)cc3)c2cc1OC | 66 | . | .
Nc1c(C(=O)NCC2CCCO2)c2nc3ccccc3nc2n1-c1ccccc1 (stereo unspecified) | 60 | . | .
CC(=O)OCC1=C(C(=O)O)N2C(=O)C(NC(=O)C(C)Cn3nc(C)c(Cl)c3C)C2SC1 (stereo unspecified) | -90* | 5 | -19
Oc1ccc(/C=N/Nc2cc(N3CCCC3)nc(N3CCCC3)n2)cc1O | 60 | . | .
CCC(C)n1c(NC(=O)c2ccccc2)c(C#N)c2nc3ccccc3nc21 (stereo unspecified) | 93 | . | .
COC(=O)CCC(=O)OC1(C)C(=O)C=C2C=C(C3CC3)N(Cc3ccccc3)C=C2C1=O (stereo unspecified) | 42 | . | .
COc1ccc(CC(=O)N(C)CC(=O)Nc2ccccc2C(F)(F)F)cc1S(=O)(=O)N1CCOCC1 | 46 | . | .
O=C(CSc1cn[nH]n1)Nc1nc2ccccc2s1 | -285* | -2 | 11
